From ChEMBL document CHEMBL3091430, “Design and evaluation of xanthine based adenosine receptor antagonists: potential hypoxia targeted immunotherapies” (Bioorg Med Chem, 2013) come the findings set out here.

The source made the active and inactive calls. The calls are words filed in the database; no cut-off is given here. Where only a bound is given, the exact number is not on record here.

Series [1] in a line: Photostability of the compound assessed as compound remaining after 2 weeks by HPLC analysis. The format is physicochemical. The settings on record: 336 h.
The next series relates to Lymphocyte. The experiment in a line: Induction of mAB-CD3-mediated IFN-gamma production in CGS-21680-treated C57/BL6 mouse lymphocytes at 0.5 uM after 24 hrs by ELISA. The class given is functional, cell-based. The essentials: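 C57/BL6 mouse splenic lymphocytes activated with 0.1 μg/mL anti-CD3 mAb, then immediately given 1, 10 or 100 nM CGS 21680 with or without antagonist at 0.5 μM. Supernatant IFN-gamma measured after 24 h by sandwich ELISA (paired mAb with standard), in pg/mL; triplicates, mean ± SEM.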

A short description of series [2]: Partition coefficient, log K of the compound. The class given is physicochemical. The settings on record: octanol/water.
Series [3] is described as follows: Octanol-water partition coefficient, log P of the compound by HPLC analysis. The format is physicochemical.
In series [4] the target is Adenosine receptor A2a (Mus musculus) (UniProt Q60613). The series is described as follows: Antagonist activity at adenosine A2A receptor in C57/BL6 mouse lymphocytes assessed as inhibition of CGS-21680-mediated cAMP accumulation after 15 mins by ELISA. The class given is functional, cell-based. In outline: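 Splenic lymphocytes from C57/BL6 mice stimulated with 1 μM CGS 21680 (A2AR agonist), with or without antagonist over 0.1–10 μM; 15 min at 37 °C, stopped with 1 N HCl. Intracellular cAMP quantified by ELISA, expressed as pmol/million cells; triplicate samples, mean ± SEM.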
Adenosine receptor A2a (Mus musculus), sequence (Q60613 whole entry): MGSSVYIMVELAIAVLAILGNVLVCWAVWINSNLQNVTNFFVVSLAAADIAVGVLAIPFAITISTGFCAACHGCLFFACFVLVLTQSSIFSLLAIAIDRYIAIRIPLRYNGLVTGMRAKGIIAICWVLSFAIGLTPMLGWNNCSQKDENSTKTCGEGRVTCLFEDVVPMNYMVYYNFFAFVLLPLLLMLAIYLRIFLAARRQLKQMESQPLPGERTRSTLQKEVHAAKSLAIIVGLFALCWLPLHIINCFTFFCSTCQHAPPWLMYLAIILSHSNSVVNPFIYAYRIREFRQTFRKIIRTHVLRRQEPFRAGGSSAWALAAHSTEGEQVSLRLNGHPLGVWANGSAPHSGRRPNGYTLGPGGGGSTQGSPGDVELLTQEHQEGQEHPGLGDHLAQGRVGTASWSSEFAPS

A short description of series [5]: Photostability of the compound assessed as compound remaining measured within 7 days by HPLC analysis. The format is physicochemical. To be noted: read-out: Stability.
Series [6] in a line: Half life in rat. The class given is ADME, organism-based. To be noted: in vivo.
A short description of series [7]: Photostability of the compound assessed as compound remaining measured within 24 hrs by HPLC analysis. The class given is physicochemical. To be noted: read-out: Stability.
The nature of series [8]: Half life in mouse at 20 mg/kg, ip by HPLC analysis. The format is ADME, organism-based. Details: dose 20 mg/kg, route intraperitoneal. The settings on record: in vivo.

On to `CCn1c(=O)c2c(nc(/C=C/c3ccc(C(=O)OCCOCCOCCOCCOCCOCCOCCOCCOC)c(OC)c3)n2C)n(CC)c1=O`, for which the Stability result in [1] is reported as “Stable”. In addition, in the series with Lymphocyte, the result was Active. Moreover, the “log K” value in series [2] turned out to be 0.145. For the same compound, in [3], the log partition coefficient (logP) worked out at 2.8.
On to `CCn1c(=O)c2c(nc(/C=C/c3ccc(C(=O)OC)c(OC)c3)n2C)n(CC)c1=O`, for which the inhibition result in [4] was “Active”.
As to `CCn1c(=O)c2c(nc(/C=C/c3ccc(OC)c(OC)c3)n2C)n(CC)c1=O` [ISTRADEFYLLINE], the remaining at 168 h in series [5] is more than 50%. The half-life in series [6] was 2 h. The result with Lymphocyte was Active. In series [7], the remaining at 24 h was found to be 10%. Also, the “log K” value in [2] amounted to 0.162. In addition, in series [3], the logP was 2.98.
For the compound `Nc1nc(NCCc2ccc(O)cc2)nc2nc(-c3ccco3)nn12` [ZM-241385], in [8], the half-life is less than 1 h.

The term logP denotes the decadic logarithm of the partition coefficient of the neutral form, usually between octanol and water. A lower logP goes with lower lipophilicity. One may read the half-life as the time in which the quantity being followed falls by half.
